Test results: ChEMBL document CHEMBL1275477, “Discovery and characterization of QPT-1, the progenitor of a new class of bacterial topoisomerase inhibitors” (Antimicrob Agents Chemother, 2008)

Columns and labels:
Type in all cases: functional
Staphylococcus aureus [1] = experiment: Antibacterial activity against methicillin-susceptible Staphylococcus aureus by broth microdilution method
Procedure, shortened: (§1)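 Broth microdilution MIC following National Committee for Clinical Laboratory Standards methods. Plasmid-borne GyrB in transformed S. aureus strains was overexpressed by adding 100 ng/ml doxycycline.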

Haemophilus influenzae = experiment: Antibacterial activity against Haemophilus influenzae UC30063 by broth microdilution method; procedure, shortened: as §1
Streptococcus pyogenes = experiment: Antibacterial activity against Streptococcus pyogenes UC152 by broth microdilution method; procedure, shortened: as §1
Staphylococcus aureus [2] = experiment: Antibacterial activity against ciprofloxacin-resistant Staphylococcus aureus by broth microdilution method; procedure, shortened: as §1
Staphylococcus aureus [3] = experiment: Antibacterial activity against methicillin and ciprofloxacin-resistant Staphylococcus aureus UC12673 by broth microdilution method; procedure, shortened: as §1
Staphylococcus aureus [4] = experiment: Antibacterial activity against Staphylococcus aureus UC9218 by broth microdilution method in presence of 50% serum; procedure, shortened: as §1
Enterococcus faecium = experiment: Antibacterial activity against Enterococcus faecium UC12712 by broth microdilution method; procedure, shortened: as §1
[5] = tested on: Staphylococcus epidermidis; experiment: Antibacterial activity against methicillin and ciprofloxacin-resistant Staphylococcus epidermidis UC12084 by broth microdilution method; procedure, shortened: as §1
Staphylococcus aureus [6] = experiment: Antibacterial activity against methicillin-resistant Staphylococcus aureus UC9213 by broth microdilution method; procedure, shortened: as §1
Streptococcus pneumoniae [7] = experiment: Antibacterial activity against Streptococcus pneumoniae UC15142 by broth microdilution method; procedure, shortened: as §1
Streptococcus pneumoniae [8] = experiment: Antibacterial activity against ciprofloxacin-resistant Streptococcus pneumoniae by broth microdilution method; procedure, shortened: as §1
Staphylococcus aureus [9] = experiment: Antibacterial activity against methicillin-resistant Staphylococcus aureus by broth microdilution method; procedure, shortened: as §1
Streptococcus pneumoniae [10] = experiment: Antibacterial activity against Streptococcus pneumoniae UC9912 by broth microdilution method; procedure, shortened: as §1
Staphylococcus aureus [11] = experiment: Antibacterial activity against Staphylococcus aureus UC9218 by broth microdilution method in presence of 25% serum; procedure, shortened: as §1
Klebsiella pneumoniae = experiment: Antibacterial activity against Klebsiella pneumoniae UC12081 by broth microdilution method; procedure, shortened: as §1
Moraxella catarrhalis = experiment: Antibacterial activity against Moraxella catarrhalis UC3067 by broth microdilution method; procedure, shortened: as §1
Pseudomonas aeruginosa = experiment: Antibacterial activity against Pseudomonas aeruginosa UC6676 by broth microdilution method; procedure, shortened: as §1
Streptococcus pneumoniae [12] = experiment: Antibacterial activity against Streptococcus pneumoniae by broth microdilution method; procedure, shortened: as §1
Enterococcus faecalis = experiment: Antibacterial activity against Enterococcus faecalis UC9217 by broth microdilution method; procedure, shortened: as §1
Escherichia coli = experiment: Antibacterial activity against Escherichia coli UC6674 by broth microdilution method; procedure, shortened: as §1
Staphylococcus aureus [13] = experiment: Antibacterial activity against methicillin-susceptible Staphylococcus aureus UC9218 by broth microdilution method; procedure, shortened: as §1

C[C@@H]1CN2c3ccc([N+](=O)[O-])cc3CC3(C(=O)NC(=O)NC3=O)[C@H]2[C@H](C)O1
> 64 µg/mL: MIC (Klebsiella pneumoniae) | MIC (Pseudomonas aeruginosa)
0.25 µg/mL: MIC (Staphylococcus aureus [13])
2 µg/mL: MIC (Streptococcus pneumoniae [7]) | MIC50 (Streptococcus pneumoniae [8]) | MIC (Streptococcus pneumoniae [10]) | MIC50 (Streptococcus pneumoniae [12]) | MIC (Enterococcus faecalis) | MIC (Escherichia coli)
1 µg/mL: MIC (Streptococcus pyogenes) | MIC (Staphylococcus aureus [4]) | MIC (Moraxella catarrhalis)
4 µg/mL: MIC (Enterococcus faecium) | MIC90 (Streptococcus pneumoniae [8]) | MIC90 (Streptococcus pneumoniae [12])
0.125 µg/mL: MIC (Haemophilus influenzae)
0.5 µg/mL: MIC50 (Staphylococcus aureus [1]) | MIC90 (Staphylococcus aureus [1]) | MIC50 (Staphylococcus aureus [2]) | MIC90 (Staphylococcus aureus [2]) | MIC (Staphylococcus aureus [3]) | MIC [5] | MIC (Staphylococcus aureus [6]) | MIC50 (Staphylococcus aureus [9]) | MIC90 (Staphylococcus aureus [9]) | MIC (Staphylococcus aureus [11])
